Measurements pooled from the literature.
Each line is one published result; the experiments were not run side by side.
Target: Protein kinase C delta type (PRKCD, Homo sapiens, UniProt Q05655)

| Compound | read-out | mode | method | tested at | endpoint | value |
| --- | --- | --- | --- | --- | --- | --- |
| FC(F)(F)c1ccc2c(c1)nc(-c1cccnc1)n2C1CC1 | cell-free assay |  | competition with immobilised ligand | 1 µM | remaining binding | 100% |
| Cn1c2ccccc2c2c3c(c4c5ccccc5n(CCC#N)c4c21)CNC3=O | cell-free assay |  |  | 0.5 µM | remaining signal | 41.9% |
| CO[C@@H](C)c1c(Nc2ccc([C@@H](N(C)C(=O)C3CCS(=O)(=O)CC3)C(F)(F)F)cc2)cnc2cc(Cl)nn12 | cell-free assay |  | competition with immobilised ligand | 1 µM | remaining binding | 90% |
| CCCOc1ccc(OC)c(F)c1C(=O)c1ccc(C(=O)N[C@@H]2CNC[C@H]2NC(=O)c2ccc3[nH]ncc3c2)cc1 | enzyme activity | inhibitor |  | 50 nM | remaining activity | 103% |
| O=C1NC(=O)c2cc(Nc3ccc(F)cc3)c(Nc3ccc(F)cc3)cc21 | cell-free assay |  |  | 0.5 µM | remaining signal | 98.2% |
| Cn1cnc(Br)c1C1=CN(c2ncnc3[nH]cnc23)CCS1 | enzyme activity | inhibitor | radiometric | 2 µM | inhibition | 93.4% |
| O=C1Nc2ccc(Cl)cc2C1=Cc1cc(Cl)c(O)c(Cl)c1 | cell-free assay |  |  | 0.5 µM | remaining signal | 86.7% |
| Cc1ccc(C(=O)NCc2ccsc2)cc1C#Cc1cn(C(C)C)c2ncnc(N)c12 | enzyme activity | inhibitor |  | 1 µM | activity vs control | 90% |
| CC1=C(C#N)C(c2ccc3c(c2)c(NC(=O)c2ccccc2C)nn3C)C(C#N)=C(C)N1 | cell-free assay |  | competition with immobilised ligand | 1 µM | remaining binding | 100% |
| Cc1cnc(NC2CCOCC2)nc1-n1cnc(C(=O)NC(CN)c2cc(F)cc(Cl)c2)c1 (stereo not drawn) | enzyme activity | inhibitor | radiometric | 1 µM | remaining activity | 59% |
| c1ccc(N2CCN(Cc3nc4ccccc4[nH]3)CC2)nc1 | cell-free assay |  | competition with immobilised ligand | 1 µM | remaining binding | 100% |
| O=C(Nc1cnn(-c2csc(C(=O)NC3COC3)c2)c1)Nc1ccccc1Cl | enzyme activity | inhibitor |  | 5 µM | remaining activity | 112% |
| Nc1c(C(=O)NCc2ccc(C(=O)NCCCC3CCCCC3)cc2)cnn1-c1ccccc1 | cell-free assay |  | competition with immobilised ligand | 0.1 µM | remaining binding | 88% |
| Cc1cc(NC(=O)c2cccc3cc(-c4cccc5[nH]nc(N)c45)ccc23)ccc1F | enzyme activity | inhibitor |  | 0.1 µM | activity vs control | 108% |
| Nc1ncnc2occ(-c3ccc(NC(=O)Nc4cc(C(F)(F)F)ccc4F)cc3)c12 | cell-free assay |  |  | 20 µM | remaining signal | 14% |
| CS(=O)(=O)NCC[C@H](NC(=O)c1cncc2c1cnn2-c1ccc(F)cc1)c1ccnc(S(C)(=O)=O)c1 | cell-free assay |  | competition with immobilised ligand | 1 µM | remaining binding | 76% |
| Cc1ccc(Nc2nccc(N(C)c3ccc4c(C)n(C)nc4c3)n2)cc1S(N)(=O)=O | enzyme activity |  |  | 0.5 µM | remaining activity | 106% |
| COc1cc2ncnc(Nc3ccc(Oc4ccccc4)cc3C)c2cc1OC | enzyme activity | inhibitor |  | 1 µM | inhibition | 11% |
| CCN(CC)c1ccc(C2=NNC(=O)CC2C)cc1[N+](=O)[O-] (stereo not drawn) | enzyme activity | inhibitor |  | 10 µM | remaining activity | 85% |
| CNCc1ccccc1-c1csc([C@@H](C)Nc2nc(C)nc3cc(OC)c(OC)cc23)c1 | cell-free assay |  | competition with immobilised ligand | 1 µM | remaining binding | 98% |
| CC(C)(C)c1nc(-c2cccc(NS(=O)(=O)c3c(F)cccc3F)c2F)c(-c2ccnc(N)n2)s1 | enzyme activity | inhibitor | radiometric | 1 µM | remaining activity | 119% |
| CCCS(=O)(=O)Nc1ccc(F)c(C(=O)c2c[nH]c3ncc(-c4ccc(Cl)cc4)cc23)c1F | enzyme activity | inhibitor |  | 1 µM | inhibition | < 20% |
| Cn1cncc1C1=CN(c2ncnc3[nH]cnc23)CCS1 | enzyme activity | inhibitor | radiometric | 50 nM | inhibition | 12.6% |
| N#Cc1ccc(Nc2ccc3[nH]c(=O)[nH]c3c2)c(Cl)c1 | cell-free assay |  | competition with immobilised ligand | 1 µM | remaining binding | 100% |
